ChEMBL document CHEMBL3804828, “2,4,6-Triaminopyrimidine as a Novel Hinge Binder in a Series of PI3Kδ Selective Inhibitors” (J Med Chem, 2016)

Assays:
[1] = Oral bioavailability in beagle dog at 5 mg/kg administered through gavage measured after 24 hrs by LC/MS/MS analysis; assay type: ADME, organism-based, Canis lupus familiaris; settings: in vivo
In short: (§1)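 Dogs, n=3 per route; iv dose 1 mg/kg in 5% ethanol/55% PEG 400/40% citrate buffer pH 2; oral dose 5 mg/kg in 15% Captisol (w/v) in water; plasma pharmacokinetics.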

[2] = Volume of distribution at steady state in beagle dog at 1 mg/kg, iv administered via infusion over 30 mins measured after 24 hrs by LC/MS/MS analysis; assay type: ADME, organism-based, Canis lupus familiaris; settings: in vivo, read-out: Vdss; in short: as §1
[3] = Clearance in dog hepatocytes at 1 uM by LC/MS/MS analysis; assay type: ADME, cell-based, Canis lupus familiaris, Hepatocyte
[4] = Cmax in Lewis rat at 1 mg/kg, iv administered via infusion over 30 mins or at 5 mg/kg, po administered via gavage by LC/MS/MS analysis; assay type: ADME, organism-based; settings: in vivo
In short: (§2)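 Female Lewis rats, n=3 per route; 30-min iv infusion at 1 mg/kg and oral dose at 5 mg/kg, both in 30% PEG 400/70% water; plasma concentration-time profiles sampled to 24 h; values as mean ± SD.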

[5] = Clearance in human hepatocytes at 1 uM by LC/MS/MS analysis; assay type: ADME, cell-based, Hepatocyte
In short: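 Human hepatocytes, incubated with and without the aldehyde oxidase inhibitor raloxifene; predicted clearance calculated from turnover.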

[6] = species: Homo sapiens; assay: Selectivity ratio of IC50 for human recombinant PI3Kbeta to IC50 for human full length PI3Kdelta catalytic subunit/p85alpha
In short: (§3)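 Ratio calculated from the isoform-specific PI3K IC50 values, with enzyme assays run in quadruplicate.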

[7] = Ratio of drug level in blood to plasma in beagle dog; assay type: ADME, cell-free, Canis lupus familiaris; settings: blood and plasma
[8] = system: Rattus norvegicus; assay: Antiarthritis activity in collagen-induced Lewis rat arthritis model assessed as reduction in pannus formation administered bid through oral gavage for 7 days measured every day started on day 9 and continuing through day 16 of compound dosing; assay type: functional
In short: (§4)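 Female Lewis rats with established collagen-induced arthritis dosed orally by gavage twice daily for 7 days (study days 10–16) with vehicle, 0.34, 1.07, 4.6 or 10 mg/kg, or dexamethasone 0.03 mg/kg; right and left ankle diameters by caliper daily, days 9–16; ankle and knee sections graded 0–5 per histopathology parameter; p < 0.05 versus arthritis + vehicle.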

[9] = system: Rattus norvegicus; assay: Antiarthritis activity in collagen-induced Lewis rat arthritis model assessed as reduction in pannus formation at 1.07 mg/kg administered bid through oral gavage for 7 days measured every day started on day 9 and continuing through day 16 of compound dosing relative to vehicle-treated control; assay type: functional; set-up: scale not given: the % may be the effect or the level left; in short: as §4
[10] = Plasma clearance in Lewis rat at 1 mg/kg, iv administered via infusion over 30 mins measured after 24 hrs by LC/MS/MS analysis; assay type: ADME, organism-based; in short: as §2
[11] = species: Homo sapiens; assay: Selectivity ratio of IC50 for human full length PI3Kalpha catalytic subunit/p85alpha to IC50 for human full length PI3Kdelta catalytic subunit/p85alpha; in short: as §3
[12] = Half life in beagle dog at 5 mg/kg, po administered through gavage measured after 24 hrs by LC/MS/MS analysis; assay type: ADME, organism-based, Canis lupus familiaris; settings: in vivo
[13] = AUCinfinity in Lewis rat at 1 mg/kg, iv administered via infusion over 30 mins or at 5 mg/kg, po administered via gavage by LC/MS/MS analysis; assay type: ADME, organism-based; settings: in vivo; in short: as §2
[14] = system: Rattus norvegicus; assay: In vivo inhibition of PI3Kdelta in rat B-cells assessed as reduction in […] cell activation; assay type: functional, organism-based
In short: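 Rat whole blood, ex vivo; B-cell activation stimulated by anti-IgD (BCR); EC50 and EC90 derived from inhibition of activation.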

[15] = system: Rattus norvegicus; assay: In vivo inhibition of PI3Kdelta in collagen-induced Lewis rat arthritis model at 1.07 mg/kg administered bid through oral gavage at 2 to 12 hrs on 3rd and 7th day of compound dosing; assay type: functional
In short: (§5)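 CIA Lewis rats dosed orally twice daily; plasma drug levels measured in blood samples taken at set times post-dose on days 3 and 7; trough PI3Kδ inhibition estimated from EC50/EC90 of the rat whole-blood ex vivo BCR-induced B-cell activation assay.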

[16] = system: Rattus norvegicus; assay: Antiarthritis activity in collagen-induced Lewis rat arthritis model assessed as reduction in cartilage damage administered bid through oral gavage for 7 days measured every day started on day 9 and continuing through day 16 of compound dosing; assay type: functional; in short: as §4
[17] = system: Rattus norvegicus; assay: In vivo inhibition of PI3Kdelta in collagen-induced Lewis rat arthritis model at 0.34 mg/kg administered bid through oral gavage at 2 to 12 hrs on 3rd and 7th day of compound dosing; assay type: functional
In short: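 Female Lewis rats with established collagen-induced arthritis got vehicle or drug by oral gavage twice daily for 7 days (study days 10–16). Blood was sampled at set times after dosing on days 3 and 7 for plasma drug levels. PI3Kδ inhibition was inferred from those levels against EC50/EC90 values from a rat whole-blood ex vivo anti-IgD (BCR)-stimulated B-cell activation assay.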

[18] = species: Homo sapiens; assay: Selectivity ratio of IC50 for human full length PI3Kgamma to IC50 for human full length PI3Kdelta catalytic subunit/p85alpha; in short: as §3
[19] = system: Rattus norvegicus; assay: Antiarthritis activity in collagen-induced Lewis rat arthritis model assessed as reduction of periosteal bone width at 1.07 mg/kg administered bid through oral gavage for 7 days measured every day started on day 9 and continuing through day 16 of compound dosing relative to vehicle-treated control; assay type: functional; set-up: scale not given: the % may be the effect or the level left; in short: as §4
[20] = Tmax in Lewis rat at 1 mg/kg, iv administered via infusion over 30 mins or at 5 mg/kg, po administered via gavage by LC/MS/MS analysis; assay type: ADME, organism-based; settings: in vivo; in short: as §2
[21] = Oral bioavailability in Lewis rat at 5 mg/kg administered through gavage measured after 24 hrs by LC/MS/MS analysis; assay type: ADME, organism-based; settings: in vivo; in short: as §2
[22] = system: Rattus norvegicus; assay: Antiarthritis activity in collagen-induced Lewis rat arthritis model assessed as reduction in cartilage damage at 1.07 mg/kg administered bid through oral gavage for 7 days measured every day started on day 9 and continuing through day 16 of compound dosing relative to vehicle-treated control; assay type: functional; set-up: scale not given: the % may be the effect or the level left; in short: as §4
[23] = Half life in Lewis rat at 5 mg/kg, po administered through gavage measured after 24 hrs by LC/MS/MS analysis; assay type: ADME, organism-based; settings: in vivo
[24] = Volume of distribution at steady state in Lewis rat at 1 mg/kg, iv administered via infusion over 30 mins measured after 24 hrs by LC/MS/MS analysis; assay type: ADME, organism-based; settings: in vivo, read-out: Vdss; in short: as §2
[25] = system: Rattus norvegicus; assay: Antiarthritis activity in collagen-induced Lewis rat arthritis model assessed as reduction in ankle inflammation at 1.07 mg/kg administered bid through oral gavage for 7 days measured every day started on day 9 and continuing through day 16 of compound dosing relative to vehicle-treated control; assay type: functional; in short: as §4
[26] = system: Rattus norvegicus; assay: In vivo inhibition of PI3Kdelta in collagen-induced Lewis rat arthritis model at 10 mg/kg administered bid through oral gavage at 2 to 12 hrs on 3rd and 7th day of compound dosing; assay type: functional; in short: as §5
[27] = system: Hepatocyte; assay: Clearance in rat hepatocytes at 1 uM by LC/MS/MS analysis; assay type: ADME, cell-based
[28] = system: Rattus norvegicus; assay: Antiarthritis activity in collagen-induced Lewis rat arthritis model assessed as reduction of periosteal bone width administered bid through oral gavage for 7 days measured every day started on day 9 and continuing through day 16 of compound dosing; assay type: functional; in short: as §4

Question: Which bioavailability [1] does the source give for `C[C@H](Nc1nc(N)nc(N)c1C#N)c1nc2cccc(F)c2c(=O)n1-c1cc(F)cc(F)c1` here?
Answer: 100%

Question: And the Vd [2]?
Answer: 1.3 L/kg

Question: What about the CLH [3] of the same compound?
Answer: 4.17 mL/min/kg

Question: What about the Cmax [4] of the same compound?
Answer: 2830 nM

Question: And the CLhep predicted at 1 µM [5]?
Answer: 5.67 mL/min/kg

Question: And the Ratio IC50 [6]?
Answer: 650

Question: And the blood plasma ratio [7]?
Answer: 2.6

Question: And the ED50 [8]?
Answer: 1.5 mg/kg

Question: What about the Activity [9] of the same compound?
Answer: 60%

Question: What about the clearance [10] of the same compound?
Answer: 12.3 mL/min/kg

Question: And the Ratio IC50 [11]?
Answer: 1900

Question: What about the half-life [12] of the same compound?
Answer: 2.17 h

Question: And the AUC(0-inf) [13]?
Answer: 17 µM·h

Question: What about the EC90 [14] of the same compound?
Answer: 100 nM

Question: And the EC50 ([14]; Rattus norvegicus)?
Answer: 20.5 nM

Question: What about the inhibition in vivo at 1.07 mg/kg [15] of the same compound?
Answer: 50%

Question: What about the ED50 [16] of the same compound?
Answer: 1.5 mg/kg

Question: And the inhibition in vivo at 0.34 mg/kg [17]?
Answer: 25%

Question: And the Ratio IC50 [18]?
Answer: 180

Question: What about the Activity [19] of the same compound?
Answer: 52%

Question: And the Tmax [20]?
Answer: 1 h

Question: What about the bioavailability [21] of the same compound?
Answer: 106%

Question: What about the Activity [22] of the same compound?
Answer: 50%

Question: What about the half-life [23] of the same compound?
Answer: 3.2 h

Question: What about the Vd [24] of the same compound?
Answer: 2.6 L/kg

Question: And the inhibition in vivo at 1.07 mg/kg [25]?
Answer: 45%

Question: And the inhibition in vivo at 10 mg/kg [26]?
Answer: > 90%

Question: What about the CLH [27] of the same compound?
Answer: 23.3 mL/min/kg

Question: And the ED50 [28]?
Answer: 1.5 mg/kg
